Activity calls are given as the source filed them. The calls are words filed in the database; no cut-off is given here.

The subject of assay [1] is Platelet. The assay can be described thus: Inhibition of NaAA-induced platelet aggregation in rat blood. Format: functional, cell-based.
The subject of assay [2] is Platelet. The assay can be described thus: Inhibition of epinephrine-induced platelet aggregation in rat blood. The format is functional, cell-based.
In assay [3] the test system is Rattus norvegicus. The assay can be described thus: Effect on LPS-induced Sprague-Dawley rat disseminated intravascular coagulation model assessed as amelioration of increased fibrin degradation product levels at 10 mg/day or 25 mg/day, po after 2 hrs of fasting for 2 consecutive days. Format: functional, organism-based. The procedure, abridged:
(§1)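 Male Sprague–Dawley rats (230–270 g) dosed orally in distilled water once daily for 2 days. Ketamine anaesthesia 1 h after the second dose, then LPS 20 mg/kg in saline infused into the tail vein for 3 h. Citrated plasma was used for PT, aPTT and fibrinogen, serum for FDP (semi-quantitative kit, dilution method), and serum by analyzer for AST and BUN. Mean ± SEM, ANOVA with Tukey HSD, n = 6–13 per group.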

Assay [4] has as its system Rattus norvegicus. The assay can be described thus: Effect on LPS-induced Sprague-Dawley rat disseminated intravascular coagulation model assessed as amelioration of increased urea nitrogen levels at 10 mg/day or 25 mg/day, po after 2 hrs of fasting for 2 consecutive days. The format is functional, organism-based. Put shortly: as §1
Assay [5] deals with Platelet. The assay can be described thus: Inhibition of U46619-induced platelet aggregation in rat blood. The format is functional, cell-based.
Assay [6] has as its system Rattus norvegicus. The assay can be described thus: Effect on Sprague-Dawley rat disseminated intravascular coagulation model assessed as suppression of LPS-induced aspartate aminotransferase levels at 10 mg/day or 25 mg/day, po after 2 hrs of fasting for 2 consecutive days. The format is functional, organism-based. Put shortly:
as §1

Assay [7] concerns Rattus norvegicus. The assay can be described thus: Effect on LPS-induced Sprague-Dawley rat disseminated intravascular coagulation model assessed as prolongation of prothrombin time at 10 mg/day or 25 mg/day, po after 2 hrs of fasting for 2 consecutive days. The format is functional, organism-based. Put shortly: as §1
For assay [8], the system named is Rattus norvegicus. The assay can be described thus: Effect on LPS-induced Sprague-Dawley rat disseminated intravascular coagulation model assessed as prolongation of activated partial […] time at 10 mg/day or 25 mg/day, po after 2 hrs of fasting for 2 consecutive days. The format is functional, organism-based. The procedure, abridged:
as §1

In assay [9] the test system is Platelet. The assay can be described thus: Inhibition of ADP-induced platelet aggregation in rat blood. The format is functional, cell-based. The procedure, abridged:
(§2)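 Rat heart blood in 2.2% citrate, spun at 200g for 10 min to give PRP, adjusted to 400–450 × 10⁶ platelets/ml with saline. PRP pre-incubated 3 min, then sample or vehicle added, with ADP (2–5 × 10⁻⁶ M) or collagen (2–5 × 10⁻⁶ g/ml) added 1 min later. Aggregation read on an aggregometer and the 50% inhibitory concentration determined.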

Assay [10] relates to Platelet. The assay can be described thus: Inhibition of collagen-induced platelet aggregation in rat blood. The format is functional, cell-based. Put shortly: as §2
In assay [11] the test system is Rattus norvegicus. The assay can be described thus: Effect on Sprague-Dawley rat disseminated intravascular coagulation model assessed as prevention of LPS-induced decrease in fibrinogen level at 10 mg/day or 25 mg/day, po after 2 hrs of fasting for 2 consecutive days. Format: functional, organism-based. The procedure, abridged: as §1

Take `Oc1cc2c(cc1O)[C@@H](Cc1ccc3ccccc3c1)NCC2`: the IC50 with Platelet [1] came to 7.9 µM; in the assay on Platelet [2] it was 15000 nM; in the assay with Platelet [5], 49 µM. Further, the outcome in the assay on Rattus norvegicus [3], in the assay on Rattus norvegicus [4], with Rattus norvegicus [6], with Rattus norvegicus [7] and with Rattus norvegicus [8] was Active.

As to `CC(=O)Oc1ccccc1C(=O)O` [ASPIRIN], the IC50 in the assay with Platelet [1] was 66 µM; in the assay on Platelet [2], 53000 nM; in the assay on Platelet [9] it was greater than 1000 µM; in the assay on Platelet [5] it was 340 µM; in the assay with Platelet [10] it was 420 µM.

`Oc1ccc(C[C@H]2NCCc3cc(O)c(O)cc32)cc1` [(+)-HIGENAMINE]: the IC50 with Platelet [1] is 11 µM; in the assay with Platelet [2], 14000 nM; in the assay on Platelet [9] it was greater than 1000 µM; with Platelet [5] it was 15 µM. Moreover, the result in the assay on Rattus norvegicus [3], in the assay on Rattus norvegicus [4], in the assay on Rattus norvegicus [6], in the assay on Rattus norvegicus [7] and with Rattus norvegicus [8] was Active.

As to `Oc1cc2c(cc1O)[C@@H](Cc1cccc3ccccc13)NCC2`, the half-maximal inhibitory concentration (IC50) in the assay with Platelet [1] was 11 µM; with Platelet [2] it was 2400 nM; in the assay on Platelet [5] it was 20 µM. For the same compound, the outcome with Rattus norvegicus [3], with Rattus norvegicus [4], with Rattus norvegicus [7] and with Rattus norvegicus [8] was Active.

As for `Oc1ccc(C[C@@H]2NCCc3cc(O)c(O)cc32)cc1` [(-)-HIGENAMINE], the IC50 in the assay on Platelet [1] is 9.1 µM; in the assay with Platelet [2], 1600 nM; with Platelet [5], 25 µM. The outcome with Rattus norvegicus [3], with Rattus norvegicus [4], with Rattus norvegicus [6], with Rattus norvegicus [7], in the assay with Rattus norvegicus [11] and in the assay on Rattus norvegicus [8] was Active.

In the case of `Oc1cc2c(cc1O)[C@H](Cc1cccc3ccccc13)NCC2`, the IC50 in the assay on Platelet [1] was found to be 5.6 µM; in the assay on Platelet [2] it was 380 nM; in the assay with Platelet [9], 270 µM; in the assay with Platelet [5] it was 16 µM; in the assay on Platelet [10], 69 µM. Besides, the outcome in the assay on Rattus norvegicus [3], in the assay on Rattus norvegicus [4], in the assay on Rattus norvegicus [7] and in the assay with Rattus norvegicus [8] was Active.

As for `Oc1cc2c(cc1O)[C@H](Cc1ccc3ccccc3c1)NCC2`, the IC50 in the assay on Platelet [1] is 6.2 µM; in the assay with Platelet [2] it was 900 nM; in the assay on Platelet [5] it was 61 µM. Also, the outcome with Rattus norvegicus [3], in the assay with Rattus norvegicus [4], in the assay on Rattus norvegicus [6], in the assay with Rattus norvegicus [7], with Rattus norvegicus [11] and in the assay with Rattus norvegicus [8] was Active.

(Values after ChEMBL document CHEMBL1154998, “Enantioselective synthesis of (R)-(+)- and (S)-(-)-higenamine and their analogues with effects on platelet aggregation and experimental animal model of disseminated intravascular coagulation” (Bioorg Med Chem Lett, 2008).)
